Data from ChEMBL document CHEMBL1141869.
Calls of active or inactive are those of the source. The calls are words filed in the database; no cut-off is given here.

Assays:
[1] = target: NAD-dependent histone deacetylase SIR2 (Saccharomyces cerevisiae S288c) (UniProt P06700); assay: Inhibitory activity against recombinant yeast Sir2 at 100 uM
Outline: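 Purified His-tagged recombinant yeast Sir2p (3 μg) was incubated 60 min at 30 °C with 250 μM acetylated histone substrate, 1 mM DTT, 200 μM NAD⁺ and inhibitor at 0, 20, 75, 100, 150 or 300 μM. Deacetylation was detected fluorometrically after developer treatment (ex 360/em 450 nm). Values are means of at least three separate experiments.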

[2] = target: T1, NAD-dependent protein deacetylase sirtuin-2 (Homo sapiens) (UniProt Q8IXJ6); assay: Inhibitory activity against human SIRT2 at 100 uM
T1 sequence (whole entry): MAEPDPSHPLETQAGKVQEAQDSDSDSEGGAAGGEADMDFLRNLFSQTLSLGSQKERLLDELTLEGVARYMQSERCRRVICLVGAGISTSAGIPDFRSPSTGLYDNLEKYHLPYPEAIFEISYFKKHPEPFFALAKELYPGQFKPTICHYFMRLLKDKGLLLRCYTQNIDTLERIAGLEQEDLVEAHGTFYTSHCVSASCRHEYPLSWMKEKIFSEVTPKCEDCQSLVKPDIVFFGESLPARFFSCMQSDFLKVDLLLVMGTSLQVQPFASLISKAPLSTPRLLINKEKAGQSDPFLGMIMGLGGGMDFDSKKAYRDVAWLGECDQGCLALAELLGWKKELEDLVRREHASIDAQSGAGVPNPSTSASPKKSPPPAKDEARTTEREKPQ
Outline: (§1)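 His-tagged recombinant human SIRT1 or SIRT2 (1 μg), purified, run in a fluorogenic deacetylase assay with 250 μM acetylated histone substrate, 1 mM DTT and 200 μM NAD⁺ for 60 min at 37 °C. Inhibitor was tested at 0, 20, 75, 100, 150 or 300 μM. Developer was added and fluorescence read at ex 360/em 450 nm. Values are the mean of at least three separate experiments.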

[3] = target: T2, NAD-dependent protein deacetylase sirtuin-1 (Homo sapiens) (UniProt Q96EB6); assay: Inhibitory activity against human SIRT1 at 100 uM; outline: as §1
T2 sequence (whole entry): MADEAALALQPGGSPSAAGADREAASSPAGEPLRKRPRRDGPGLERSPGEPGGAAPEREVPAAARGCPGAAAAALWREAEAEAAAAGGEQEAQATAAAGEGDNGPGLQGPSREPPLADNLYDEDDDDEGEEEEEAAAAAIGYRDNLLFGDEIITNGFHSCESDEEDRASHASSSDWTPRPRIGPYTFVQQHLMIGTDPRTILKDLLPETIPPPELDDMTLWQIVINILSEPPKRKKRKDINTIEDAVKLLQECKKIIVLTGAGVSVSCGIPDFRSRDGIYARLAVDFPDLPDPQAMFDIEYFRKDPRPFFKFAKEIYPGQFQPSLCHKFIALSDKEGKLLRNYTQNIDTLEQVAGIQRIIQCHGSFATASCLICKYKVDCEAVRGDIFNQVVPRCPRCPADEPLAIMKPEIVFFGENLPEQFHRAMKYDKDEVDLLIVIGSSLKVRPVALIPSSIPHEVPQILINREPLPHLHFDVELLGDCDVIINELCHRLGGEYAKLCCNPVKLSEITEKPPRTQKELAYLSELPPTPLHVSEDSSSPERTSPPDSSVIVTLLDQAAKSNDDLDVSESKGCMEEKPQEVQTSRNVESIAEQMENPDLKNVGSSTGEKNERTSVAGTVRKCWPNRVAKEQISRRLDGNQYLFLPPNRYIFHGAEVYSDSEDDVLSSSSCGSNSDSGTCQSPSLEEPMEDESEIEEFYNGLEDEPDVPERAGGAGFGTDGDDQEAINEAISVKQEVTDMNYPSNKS

NAD-dependent histone deacetylase SIR2 (Saccharomyces cerevisiae S288c), sequence (P06700 whole entry): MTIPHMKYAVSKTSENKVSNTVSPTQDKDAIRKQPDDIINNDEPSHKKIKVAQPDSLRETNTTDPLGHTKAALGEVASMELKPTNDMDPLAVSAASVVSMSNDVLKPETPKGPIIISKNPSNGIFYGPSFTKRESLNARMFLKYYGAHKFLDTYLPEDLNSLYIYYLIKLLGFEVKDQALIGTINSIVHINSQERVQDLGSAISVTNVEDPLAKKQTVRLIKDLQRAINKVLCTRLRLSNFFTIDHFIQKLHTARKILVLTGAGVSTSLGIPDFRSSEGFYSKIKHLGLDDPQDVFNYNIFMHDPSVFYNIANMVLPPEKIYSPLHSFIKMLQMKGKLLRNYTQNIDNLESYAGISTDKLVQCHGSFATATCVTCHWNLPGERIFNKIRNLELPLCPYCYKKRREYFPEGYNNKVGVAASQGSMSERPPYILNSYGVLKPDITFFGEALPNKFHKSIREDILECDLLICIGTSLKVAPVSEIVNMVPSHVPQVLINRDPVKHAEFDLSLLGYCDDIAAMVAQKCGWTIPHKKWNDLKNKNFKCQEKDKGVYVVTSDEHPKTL

Structure (SMILES): C[C@@H](NC(=O)c1ccccc1/N=C/c1c(O)ccc2ccccc12)c1ccccc1
- inhibition [1]: 55.5%
- inhibition [2]: 72.2%
- inhibition [3]: 61.8%

Structure (SMILES): CC(NC(=O)c1ccccc1/N=C/c1c(O)ccc2ccccc12)c1ccccc1 (stereo not given)
- inhibition [1]: 65.6%
- inhibition [2]: 71%
- inhibition [3]: 44.5%

Structure (SMILES): C[C@H](NC(=O)c1ccccc1/N=C/c1c(O)ccc2ccccc12)c1ccccc1
- inhibition [1]: 57%
- inhibition [2]: 73.5%
- inhibition [3]: 60.2%

Structure (SMILES): CC(NC(=O)c1ccccc1/N=C/c1cccc2ccccc12)c1ccccc1 (stereo not given)
- inhibition [1]: 10%
- inhibition [3]: 33%

Structure (SMILES): CC(NC(=O)c1cccc(/N=C/c2c(O)ccc3ccccc23)c1)c1ccccc1 (stereo not given)
- inhibition [1]: 53.9%
- inhibition [2]: 79.2%
- inhibition [3]: 63%

Structure (SMILES): N#Cc1ccccc1/N=C/c1c(O)ccc2ccccc12
- inhibition [1]: 15%
- inhibition [3]: 20%

Structure (SMILES): O=C(O)c1ccccc1/N=C/c1c(O)ccc2ccccc12
- inhibition [1]: 5%
- inhibition [3]: 26%

Structure (SMILES): NC(=O)c1ccccc1/N=C/c1c(O)ccc2ccccc12
- inhibition [1]: inactive
- inhibition [3]: inactive

Structure (SMILES): CCOC(=O)c1ccccc1/N=C/c1c(O)ccc2ccccc12
- inhibition [1]: 20%
- inhibition [3]: 9%

Structure (SMILES): CC(NC(=O)c1ccc(/N=C/c2c(O)ccc3ccccc23)cc1)c1ccccc1 (stereo not given)
- inhibition [1]: 59.8%
- inhibition [2]: 80.2%
- inhibition [3]: 82.6%
